Test results as given in the RNAGym collection of RNA variant scans (doi:10.1002/anie.201605470).

B1: Osa-1-4 twister ribozyme (parent)
chain: CCGCCUAACACUGCCAAUGCCGGUCCCAAGCCCGGAUAAAAGUGGAGGGGGCGG

Variants of: B1
Experiment: self-cleavage, relative activity (ratio to wild type); higher = more cleavage; co-transcriptional
Procedure, shortened: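 The 48 positions downstream of the cleavage site in a 54-nucleotide Oryza sativa twister ribozyme template were synthesised at 97 % wild-type base and 1 % of each other base. The template was transcribed in vitro at 37 °C for 2 h, with self-cleavage allowed during transcription. Reads with or without upstream sequence after deep sequencing marked cleavage status, and relative activity is fraction cleaved normalised to wild type.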
Work on U18G U37C yielded a self-cleavage of 0.86.
With U18G U37A the self-cleavage was 0.59.
Work on U18G U37G yielded a self-cleavage of 0.85.
G19U U43G showed a self-cleavage of 0.09.
With G19U U43A the self-cleavage was 0.11.
For G19U U43C, the self-cleavage was 0.07.
Variant G19U G47C has a self-cleavage of 0.04.
Work on G19U G47A yielded a self-cleavage of 0.04.
G19U G47U gave a self-cleavage of 0.04.
G19U G54A showed a self-cleavage of 0.16.
In the case of G19U G54C, the self-cleavage is reported as 0.1.
For G19U G54U, the self-cleavage was 0.54.
C20A C27U showed a self-cleavage of 0.31.
C20A C27G showed a self-cleavage of 0.09.
Work on C20A C27A yielded a self-cleavage of 0.34.
In the case of A17U G54U, the self-cleavage is reported as 0.99.
Variant A17U G54C has a self-cleavage of 1.
For A17U G54A, the self-cleavage was 0.99.
For C20A G50C, the self-cleavage was 0.78.
Variant C20A G50A has a self-cleavage of 0.8.
Work on C20A G50U yielded a self-cleavage of 0.82.
With U18G U43C the self-cleavage was 0.67.
U18G U43G showed a self-cleavage of 0.77.
Work on U18G U43A yielded a self-cleavage of 0.76.
G19U U18C showed a self-cleavage of 0.36.
G19U U18A showed a self-cleavage of 0.11.
For G19U U18G, the self-cleavage was 0.33.
For C20A G44U, the self-cleavage was 0.78.
C20A G44A showed a self-cleavage of 0.75.
C20A G44C showed a self-cleavage of 0.76.
G19A G53A showed a self-cleavage of 0.18.
G19A G53U showed a self-cleavage of 0.13.
G19A G53C gave a self-cleavage of 0.09.
G19C G45A showed a self-cleavage of 0.03.
In the case of G19C G45U, the self-cleavage is reported as 0.03.
In the case of G19C G45C, the self-cleavage is reported as 0.03.
Variant A17U U37C has a self-cleavage of 1.06.
For A17U U37A, the self-cleavage was 0.73.
Variant A17U U37G has a self-cleavage of 1.01.
With C20A C21U the self-cleavage was 0.86.
With C20A C21A the self-cleavage was 0.78.
For C20A C21G, the self-cleavage was 0.12.
Variant G19U G35U has a self-cleavage of 0.76.
For G19U G35C, the self-cleavage was 0.6.
Work on G19U G35A yielded a self-cleavage of 0.21.
With C20A G45A the self-cleavage was 0.45.
Variant C20A G45C has a self-cleavage of 0.05.
With C20A G45U the self-cleavage was 0.13.
G19C G49C gave a self-cleavage of 0.03.
Variant G19C G49A has a self-cleavage of 0.04.
With G19C G49U the self-cleavage was 0.04.
G19U G50A showed a self-cleavage of 0.59.
For G19U G50U, the self-cleavage was 0.21.
Work on G19U G50C yielded a self-cleavage of 0.1.
Work on G19A G50U yielded a self-cleavage of 0.56.
For G19A G50A, the self-cleavage was 0.92.
Work on G19A G50C yielded a self-cleavage of 0.27.
Work on C20A G34C yielded a self-cleavage of 0.26.
C20A G34A gave a self-cleavage of 0.84.
With C20A G34U the self-cleavage was 0.64.
G19U gave a self-cleavage of 0.57.
For G19C, the self-cleavage was 0.27.
For G19A, the self-cleavage was 0.99.
G19A U24G showed a self-cleavage of 0.09.
G19A U24A gave a self-cleavage of 0.08.
Variant G19A U24C has a self-cleavage of 0.08.
U18C U43C showed a self-cleavage of 0.35.
U18C U43G showed a self-cleavage of 0.3.
For U18C U43A, the self-cleavage was 0.65.
Work on C20A G49C yielded a self-cleavage of 0.06.
Work on C20A G49A yielded a self-cleavage of 0.2.
Work on C20A G49U yielded a self-cleavage of 0.16.
For G19C U43A, the self-cleavage was 0.07.
For G19C U43G, the self-cleavage was 0.07.
For G19C U43C, the self-cleavage was 0.05.
G19U G45U showed a self-cleavage of 0.04.
For G19U G45C, the self-cleavage was 0.04.
G19U G45A showed a self-cleavage of 0.03.
A17U G50C gave a self-cleavage of 1.02.
Variant A17U G50A has a self-cleavage of 0.69.
In the case of A17U G50U, the self-cleavage is reported as 1.02.
C20A G47C gave a self-cleavage of 0.13.
Work on C20A G47A yielded a self-cleavage of 0.36.
C20A G47U showed a self-cleavage of 0.32.
In the case of G19A G47U, the self-cleavage is reported as 0.07.
G19A G47C gave a self-cleavage of 0.08.
For G19A G47A, the self-cleavage was 0.08.
Variant C20A G30A has a self-cleavage of 0.04.
In the case of C20A G30C, the self-cleavage is reported as 0.04.
C20A G30U gave a self-cleavage of 0.03.
Variant C20A C31U has a self-cleavage of 0.81.
Work on C20A C31G yielded a self-cleavage of 0.14.
Work on C20A C31A yielded a self-cleavage of 0.04.
Work on G19A G44A yielded a self-cleavage of 0.23.
G19A G44U showed a self-cleavage of 0.4.
In the case of G19A G44C, the self-cleavage is reported as 0.72.
Work on G19C G30A yielded a self-cleavage of 0.02.
In the case of G19C G30C, the self-cleavage is reported as 0.03.
G19C G30U gave a self-cleavage of 0.02.
With G19C U37A the self-cleavage was 0.46.
G19C U37C gave a self-cleavage of 0.64.
For G19C U37G, the self-cleavage was 0.24.
Variant G19U U24A has a self-cleavage of 0.05.
With G19U U24G the self-cleavage was 0.07.
G19U U24C gave a self-cleavage of 0.07.
Variant C20A C33G has a self-cleavage of 0.05.
For C20A C33U, the self-cleavage was 0.76.
With C20A C33A the self-cleavage was 0.08.
A17U G49A gave a self-cleavage of 0.25.
Variant A17U G49C has a self-cleavage of 0.08.
A17U G49U showed a self-cleavage of 0.22.
C20A U18G gave a self-cleavage of 0.67.
Variant C20A U18A has a self-cleavage of 0.6.
C20A U18C gave a self-cleavage of 0.83.
With G19U G49A the self-cleavage was 0.04.
G19U G49U gave a self-cleavage of 0.03.
For G19U G49C, the self-cleavage was 0.04.
For G19A U18A, the self-cleavage was 0.84.
G19A U18G gave a self-cleavage of 1.01.
G19A U18C gave a self-cleavage of 0.93.
Work on C20A yielded a self-cleavage of 0.86.
In the case of G19C G50A, the self-cleavage is reported as 0.24.
For G19C G50C, the self-cleavage was 0.06.
With G19C G50U the self-cleavage was 0.07.
Work on G19C G34U yielded a self-cleavage of 0.07.
For G19C G34C, the self-cleavage was 0.05.
Variant G19C G34A has a self-cleavage of 0.1.
U18A U37A showed a self-cleavage of 0.63.
U18A U37G showed a self-cleavage of 0.93.
Work on U18A U37C yielded a self-cleavage of 0.98.
U18A U24A gave a self-cleavage of 0.25.
With U18A U24C the self-cleavage was 0.37.
For U18A U24G, the self-cleavage was 0.02.
In the case of G19C G51C, the self-cleavage is reported as 0.03.
Work on G19C G51A yielded a self-cleavage of 0.08.
Variant G19C G51U has a self-cleavage of 0.04.
G19C G47U gave a self-cleavage of 0.04.
G19C G47A gave a self-cleavage of 0.03.
Work on G19C G47C yielded a self-cleavage of 0.02.
U18C U37A gave a self-cleavage of 0.69.
U18C U37C gave a self-cleavage of 0.97.
For U18C U37G, the self-cleavage was 0.95.
In the case of G19A G30U, the self-cleavage is reported as 0.06.
G19A G30A gave a self-cleavage of 0.05.
G19A G30C gave a self-cleavage of 0.07.
In the case of G19U U12A, the self-cleavage is reported as 0.07.
For G19U U12C, the self-cleavage was 0.05.
Variant G19U U12G has a self-cleavage of 0.09.
With C20A G53A the self-cleavage was 0.67.
C20A G53U gave a self-cleavage of 0.42.
For C20A G53C, the self-cleavage was 0.1.
Work on G19A G23C yielded a self-cleavage of 0.06.
In the case of G19A G23U, the self-cleavage is reported as 0.05.
G19A G23A showed a self-cleavage of 0.12.
In the case of G19A G35A, the self-cleavage is reported as 0.83.
Work on G19A G35U yielded a self-cleavage of 0.2.
Variant G19A G35C has a self-cleavage of 0.68.
C20A C52A showed a self-cleavage of 0.8.
Variant C20A C52U has a self-cleavage of 0.82.
C20A C52G gave a self-cleavage of 0.79.
Variant C20A G23A has a self-cleavage of 0.18.
C20A G23C gave a self-cleavage of 0.03.
C20A G23U showed a self-cleavage of 0.1.
A17U G53A showed a self-cleavage of 0.95.
For A17U G53U, the self-cleavage was 0.41.
Work on A17U G53C yielded a self-cleavage of 0.12.
G19C G53C gave a self-cleavage of 0.04.
